TbMetRS inhib: T. brucei MetRS inhibitors, primary screen, biochemical, luminescence. methionyl-tRNA synthetase (Trypanosoma brucei brucei). purified T. brucei MetRS, ATP depletion, Kinase-Glo luminescence. inhibition, % at 11.9 µM. hit rate 0.4% among 360,000. AID 624268, 2012;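 active means inhibition above a per-plate cutoff of the control wells' mean inhibition plus 3 SD, cut at about 5.5% in these data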;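 further: 0% = DMSO wells median and 100% = median of wells with control inhibitor compound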
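Measured by: Kinase-Glo luciferase luminescence reporting remaining unconsumed ATP. Material: purified T. brucei MetRS enzyme. Doses: 11.9 µM compound single dose, 0.9% DMSO. Medium: HEPES buffer containing pyrophosphatase, BSA, spermine, DTT. Times: 15 min preincubation, 2 h reaction, all 25 °C. Reagent: methionine, ATP and bulk E. coli tRNA.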
WT yeast gro inh: growth inhibition of WT strain, primary screen, mitochondrial fusion inhibitor project, WT and mutant strains, chemical genetic | mitochondrial fusion phenotypic screen | hit rate 2.1% among 190,000 | inhibition, % at 10 µM; in the data active means inhibition above about 58%; tested in S. cerevisiae
EBV gp42 inh: Epstein-Barr virus gp42 inhibitors, primary screen, biochemical, uHTS, fluorescence polarization; Glycoprotein 42 (Epstein-Barr virus (strain AG876)), Q1HVG2; Fluorescence polarization binding assay, mP read-out; inhibition, % (tested at 21.74 µM); hit rate 0.42% among 220,000; AID 1085, 2008; in the data active means inhibition above about 50%
Target sequence (Q1HVG2 whole entry, looked up): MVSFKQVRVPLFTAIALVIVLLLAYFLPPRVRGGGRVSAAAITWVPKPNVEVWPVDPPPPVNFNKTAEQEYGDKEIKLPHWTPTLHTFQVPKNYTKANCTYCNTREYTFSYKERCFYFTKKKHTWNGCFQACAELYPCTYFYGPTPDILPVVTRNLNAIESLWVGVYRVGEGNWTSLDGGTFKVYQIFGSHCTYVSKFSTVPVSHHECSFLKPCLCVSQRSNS
MPTP block: mitochondrial permeability transition pore inhibitors, primary screen, biochemical, isolated mouse mitochondria, absorbance; Ca2+ swelling absorbance, 30 min; AID 602449, 2012; inhibition, % at 10 µM; hit rate 1.4% among 360,000;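 active means inhibition of 50% or more, scaled per plate between neutral and stimulator controls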;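 further: 0% = DMSO wells given calcium and 100% = 1 mM EGTA wells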
CHOP inhibitor: inhibitors of CHOP promoter induction, primary screen, cell-based, unfolded protein response, luciferase reporter; CHO-K1 CHOP-promoter luciferase, tunicamycin-induced, 15-18 h; inhibition, % at 10 µM; hit rate 3.8% among 220,000;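 active means compounds that reduced the stress-induced luciferase reporter signal by more than about 70% of percent inhibition, limit read from the data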;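 further: 0% = tunicamycin plus vehicle and 100% = wells without tunicamycin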
GRIN3A LBD mod: binders of NR3A ligand-binding domain, primary screen, biophysical, differential scanning fluorimetry, uHTS. AID 1259313, 2017. hit rate 2.5% among 340,000. NR3A LBD differential scanning fluorimetry, Tm shift; 0% = protein alone, 100% = glycine-bound protein. Tm shift relative to glycine control, % at 25 µM;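 active means melting temperature shift of at least 10% of the positive control shift, at one fixed dose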
* hit, by the source's call; . = no result given. Compounds with a hit are over-represented: about 6.4% of the library has one in this group of screens.

SMILES	TbMetRS inhib	WT yeast gro inh	EBV gp42 inh	MPTP block	CHOP inhibitor	GRIN3A LBD mod
Cc1ccc(O)c(C(CC(=O)NCc2cccnc2)c2ccccc2)c1 (stereo not given)	0	3	11	2	1	-1
CC/C(=N/O)c1cnnc(SC)n1	-1	-1	21	0	15	-2
Cc1cc(C)cc(OCC(=O)Nc2ccccc2N2CCCCC2)c1	0	15	2	-1	86*	0
COc1cc(/C=C(\C#N)c2nc3ccccc3o2)ccc1O	0	.	-188	14	13	15*
O=C(C1CCC1)N1CCc2cc(S(=O)(=O)NCCN3CCN(c4ccccc4F)CC3)ccc21	-1	7	0	26	74*	1
CCN=c1scc(-c2ccco2)n1/N=C/c1ccc(O)cc1	0	3	12	3	76*	4
CC(C)Cn1c(=S)[nH]c2cc(C(=O)NCc3ccccc3F)ccc2c1=O	0	.	.	13	.	2
COc1ccc(NC(=O)c2cc(-c3ccc4c(c3)OCO4)on2)cc1OC	-1	.	.	0	.	0
Cc1ccc(S(=O)(=O)N2CCN(C(=O)CCC(=O)NCCc3ccc(S(N)(=O)=O)cc3)CC2)c(C)c1	0	-2	0	0	17	-1
CC(C)c1ccc(NC(=S)N(C)CCc2ccccn2)cc1	-1	74*	1	-3	-23	1
COc1ccc2c(c1[N+](=O)[O-])CCC/C2=N/OC(=O)c1ccccc1SC	-1	2	-11	-1	-1	0
O=C(Nc1c(C(=O)O)[nH]c2ccc(F)cc12)c1cccc(C(F)(F)F)c1	-2	.	1	1	16	12*
O=C(Nc1ccccn1)c1ccc(-c2ccccc2)cc1	-1	.	.	8	.	36*
C=CCN(CC=C)CCOc1ccc(OC(C)C)cc1	-1	-2	-9	1	-6	-4
COc1ccc(/C=C2\SC(=S)N(CCC(=O)N3CCCCC3CCO)C2=O)cc1 (stereo not given)	-1	.	.	0	.	0
CC(C)Oc1cccc(C(=O)C2CCCN(C(=O)c3cc(C4CC4)[nH]n3)C2)c1 (stereo not given)	0	.	.	0	.	-3
CC(=O)Nc1ccc(NC(=O)c2cc(=O)c3cc(C)cc(C)c3o2)cc1	-1	.	.	2	.	0
O=C(O)c1ccccc1OC(C(=O)Nc1cc(Cl)cc(Cl)c1)c1ccccc1 (stereo not given)	-1	.	.	20	.	23*
CN(C)/C=C1\C=C2C(=O)c3ccccc3N2C1=O	-1	.	-64	1	-11	-437
O=S(=O)(c1ccc(Cl)c(Cl)c1)c1snnc1-c1ccccc1	0	84*	-5	5	54	-2
COc1cc(/C=C/C(=O)OCC(=O)Nc2ccccc2Sc2ccc(Cl)cc2)ccc1O	-1	37	9	3	58	15*
c1ccc(-c2ncc3c(ccc4ccccc43)n2)cc1	0	0	-4	4	80*	-2
COc1ccc(N2CC(C(=O)NCCCN3CCOCC3)CC2=O)cc1 (stereo not given)	0	-2	-6	8	12	0
O=S(=O)(Nc1nc2ccccc2nc1NCc1ccco1)c1ccc(Cl)cc1	1	58*	32	-8	33	0
O=C(NCc1ccccn1)Nc1cccc(Cl)c1	1	-4	-20	32	-12	2
SMILES	TbMetRS inhib	WT yeast gro inh	EBV gp42 inh	MPTP block	CHOP inhibitor	GRIN3A LBD mod
COC(=O)Cc1[nH]n(-c2nc3ccccc3s2)c(=O)c1C(C)=Nc1ccc(C)cc1	0	1	15	-1	107*	1
C/C(=N\NC(=O)c1ccccc1O)c1ccc(NC(=O)c2ccccc2)cc1	0	.	.	-1	.	11*
C=CCn1c(CNC(=O)c2ccco2)nnc1SCC(=O)c1ccc(F)cc1	0	.	.	0	.	1
Cc1nc2cc(C(F)(F)F)ccc2n1CCNc1nc(-c2ccc(F)cc2)cs1	0	.	.	0	.	1
COc1ccc(NC(=O)N(C)[C@H]2C[C@H]3c4[nH]c5ccccc5c4CCN3C(=O)[C@H]2[C@H](C)O)cc1	2	.	.	-2	.	.
CCC(C)(C)c1ccc2c(c1)C(=O)c1ccccc1C2=O	0	76*	-18	2	13	4
Cc1sc2ncnc(N(C)Cc3cccs3)c2c1C	-1	50	-25	9	30	11*
OC(CNCc1ccccc1F)(c1ccc(F)cc1)c1ccc(F)cc1	-1	44	-9	3	75*	-1
COc1cccc(C2=NNC(=NCc3ccccc3)SC2)c1	0	6	4	11	-3	-1
O=c1[nH]c(SCCOc2ccccc2)nc2ccccc12	1	-17	-23	1	77*	-1
Cc1ccc(Nc2nc(N)c([N+](=O)[O-])c(NCCO)n2)cc1C	-1	.	10	2	19	0
Cc1ccc(N(CC(=O)O)S(C)(=O)=O)cc1Cl	-1	11	2	0	-2	12*
COc1ccc(CN2CCN(C(=O)c3ccc(CNS(=O)(=O)c4ccc(C)cc4)cc3)CC2)c(OC)c1OC	-1	.	.	0	.	0
CCOC(=O)c1ccccc1NC(=O)C1=COCCO1	0	.	.	0	.	-2
O=C(NCC1CCCO1)c1cc2ccccc2cc1O (stereo not given)	0	.	.	-1	.	1
COc1ccccc1N(CC(=O)N/N=C(\C)c1cccc(Br)c1)S(C)(=O)=O	0	4	-6	-2	19	-7

Compound activity as filed in PubChem BioAssay.
